# ChEMBL document CHEMBL1130344, “Discovery of TBC11251, a potent, long acting, orally active endothelin receptor-A selective antagonist” (J Med Chem, 1997)
# Calls of active or inactive are those of the source. The calls are words filed in the database; no cut-off is given here.
# Experiments:
# Endothelin-1 receptor [1] = molecular target: T1, Endothelin-1 receptor (Homo sapiens, UniProt P25101); assay: In vitro inhibition of endothelin binding to human Endothelin A receptor using [125I]-labeled ET-1 competition assay
# T1 sequence (P25101 whole entry): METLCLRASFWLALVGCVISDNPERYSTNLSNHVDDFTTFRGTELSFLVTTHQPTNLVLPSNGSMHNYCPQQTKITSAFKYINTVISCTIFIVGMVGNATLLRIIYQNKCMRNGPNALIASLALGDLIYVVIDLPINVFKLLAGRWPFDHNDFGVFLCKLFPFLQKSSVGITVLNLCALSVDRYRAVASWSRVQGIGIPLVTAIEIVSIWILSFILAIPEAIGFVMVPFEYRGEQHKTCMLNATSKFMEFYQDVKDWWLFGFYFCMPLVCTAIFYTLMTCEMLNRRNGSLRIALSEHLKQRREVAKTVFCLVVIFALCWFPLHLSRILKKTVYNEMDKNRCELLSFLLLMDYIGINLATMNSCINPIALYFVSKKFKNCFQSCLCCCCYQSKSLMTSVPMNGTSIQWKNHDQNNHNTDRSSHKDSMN
# In short: (§1)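 Membranes in 30 mM HEPES pH 7.4 with 150 mM NaCl, 5 mM MgCl2 and 0.05% bacitracin: […] for ET_B (ET_B from COS 7 cells transfected with human ET_B DNA). Competition against 4 pM [125I]ET-1, 0.25% DMSO final, in triplicate, for 16–18 h at 24 °C. Nonspecific binding with 100 nM ET-1. Bound radioactivity gamma-counted after centrifugation.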
# [2] = The serum half life of the compound; assay type: ADME, cell-free
# Rattus norvegicus [3] = assay: The compound was tested in vivo for percent inhibition in ET-1 challenge in rats at 15 mg/kg; assay type: functional
# In short: (§2)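 Male Sprague–Dawley rats (250–350 g) were cannulated (femoral artery/vein) under methohexital, then restrained conscious with 60 min recovery. Autonomic blockade used iv atropine methyl nitrate 3 mg/kg plus propranolol 2 mg/kg. Vehicle was 1 M Tris base or sodium bicarbonate.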
# [4] = molecular target: T2, Endothelin receptor type B (Homo sapiens, UniProt P24530); assay: In vitro inhibition of endothelin binding to human Endothelin B receptor using [125I]-labeled ET-1 competition assay; in short: as §1
# T2 sequence (P24530 whole entry): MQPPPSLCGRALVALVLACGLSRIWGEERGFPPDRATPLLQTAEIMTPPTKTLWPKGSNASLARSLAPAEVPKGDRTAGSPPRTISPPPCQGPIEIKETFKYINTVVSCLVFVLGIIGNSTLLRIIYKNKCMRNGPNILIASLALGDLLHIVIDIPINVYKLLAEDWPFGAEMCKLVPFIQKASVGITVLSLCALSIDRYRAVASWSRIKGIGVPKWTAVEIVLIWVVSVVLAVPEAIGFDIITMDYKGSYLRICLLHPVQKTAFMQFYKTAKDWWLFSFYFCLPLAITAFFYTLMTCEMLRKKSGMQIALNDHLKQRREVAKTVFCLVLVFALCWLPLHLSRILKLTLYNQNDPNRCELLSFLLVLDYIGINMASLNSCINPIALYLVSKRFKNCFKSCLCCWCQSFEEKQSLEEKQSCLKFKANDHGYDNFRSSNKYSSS
# [5] = Oral bioavailability in rat; assay type: ADME, organism-based; settings: in vivo
# In short: (§3)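 Rats (48 h post-surgery recovery) received 20–50 mg/kg at 1 mL/kg iv or 10 mL/kg po. Serial caudal-vein blood samples were taken over 24 h, and plasma was stored at -20 °C until assay. Bioavailability came from comparing dose and AUC.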
# [6] = Serum half life in rat; assay type: ADME, organism-based; in short: as §3
# Rattus norvegicus [7] = assay: The compound was tested in vivo for percent inhibition in ET-1 challenge in rats at 15 mg/kg; not active; assay type: functional, organism-based; design: dose 15 mg/kg; in short: as §2
# Rattus norvegicus [8] = assay: The compound was tested in vivo for percent inhibition in ET-1 challenge in rats at 60 mg/kg; assay type: functional; in short: as §2
# [9] = Phosphoinositol hydrolysis in TE671 or transfected cos 7 cells; assay type: functional, cell-based; settings: read-out: pA2 (converted)
# In short: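 TE 671 or transfected COS 7 cells were grown to confluence, then labelled for 16 h with [3H]myoinositol in inositol-free RPMI with 10% inositol-free FCS at 37 °C, 6% CO2. They were preincubated 10 min in LiCl-containing HEPES buffer pH 7.4 ± test compound, then given ET-1 at varying concentrations for 45 min. Inositol phosphates were extracted with ice-cold methanol (Berridge method), and well protein was measured by BCA.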
# Rattus norvegicus [10] = assay: In vivo efficacy in acute hypoxia induced pulmonary hypertension in rats following oral administration; assay type: functional, organism-based
# [11] = Oral bioavailability in dog; assay type: ADME, organism-based, Canis lupus familiaris; settings: in vivo
# In short: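 Dogs (7 days post-surgery recovery) were dosed iv at 1 mL/kg via the right saphenous vein, or by oral gavage at 2 mL/kg plus an aqueous flush after overnight fasting. Routes were crossed over 7 days later. Plasma levels were followed over 24 h, and bioavailability came from comparing dose and AUC.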
# Rattus norvegicus [12] = assay: In vivo efficacy in acute hypoxia induced pulmonary hypertension in rats following intravenous administration; assay type: functional, organism-based
# Endothelin-1 receptor [13] = molecular target: T1, Endothelin-1 receptor; assay: Binding affinity against human Endothelin A receptor
SMILES,IC50 (Endothelin-1 receptor [1]) [nM],IC50 [4] [nM],other results
COc1ccc(NC(=O)c2sccc2S(=O)(=O)Nc2onc(C)c2Cl)c(C)c1,–,–,half-life [2]: < 9 min; inhibition in vivo at 15 mg/kg (Rattus norvegicus [3]): 33%
Cc1ccc(CC(=O)c2sccc2S(=O)(=O)Nc2onc(C)c2Br)cc1,20,–,–
Cc1noc(NS(=O)(=O)c2ccsc2C(=O)Nc2ccc3c(c2)OCO3)c1Br,–,–,bioavailability [5]: 0%; half-life [6]: < 0.5 h; inhibition (Rattus norvegicus [7]): inactive
COc1cc(C#N)c(NC(=O)c2sccc2S(=O)(=O)Nc2onc(C)c2Cl)cc1OC,–,–,bioavailability [5]: 2%; half-life [6]: < 0.15 h; inhibition in vivo at 15 mg/kg (Rattus norvegicus [3]): 50%
Cc1ccc(C)c(CC(=O)c2sccc2S(=O)(=O)Nc2onc(C)c2Cl)c1,7.2,–,–
Cc1ccc(CC(=O)c2sccc2S(=O)(=O)Nc2onc(C)c2C)cc1,27,29200,–
Cc1ccc(CC(=O)c2sccc2S(=O)(=O)Nc2onc(C)c2Br)c(C)c1,0.76,3500,–
Cc1ccc(NC(=O)c2sccc2S(=O)(=O)Nc2onc(C)c2Cl)cc1,–,–,bioavailability [5]: 0%; half-life [6]: < 0.5 h; inhibition (Rattus norvegicus [7]): inactive
COc1cccc(CC(=O)c2sccc2S(=O)(=O)Nc2onc(C)c2Cl)c1,30,19100,–
Cc1cc2c(cc1CC(=O)c1sccc1S(=O)(=O)Nc1noc(C)c1Cl)OCO2,–,3900,Kb [9]: 3.39 nM
Cc1cc2c(cc1CC(=O)c1sccc1S(=O)(=O)Nc1onc(C)c1C)OCO2,–,–,bioavailability [5]: 100%; half-life [6]: 7 h; inhibition in vivo at 15 mg/kg (Rattus norvegicus [3]): 33%
CC#N.Cc1noc(NS(=O)(=O)c2ccsc2C(=O)Cc2cc3c(cc2C#N)OCO3)c1Cl,1.3,723,Kb [9]: 10 nM; inhibition in vivo at 15 mg/kg (Rattus norvegicus [3]): 52%
Cc1ccc(CC(=O)c2sccc2S(=O)(=O)Nc2onc(C)c2Cl)c(C)c1,0.97,–,–

# Continued, in another order:
IC50 (Endothelin-1 receptor [1]) [nM],IC50 [4] [nM],SMILES,other results
19600,–,Cc1noc(NS(=O)(=O)c2ccsc2C(=O)N2CCN(Cc3ccc4c(c3)OCO4)CC2)c1Cl,–
21000,> 100000,Cc1noc(NS(=O)(=O)c2ccsc2C(Cc2ccc3c(c2)OCO3)N(C)C)c1Cl (stereo not given),–
3.4,40400,Cc1noc(NS(=O)(=O)c2ccsc2C(=O)Nc2ccc3c(c2C#N)OCO3)c1Cl,bioavailability [5]: 8%; half-life [6]: 2.5 h; inhibition in vivo at 15 mg/kg (Rattus norvegicus [3]): 8%
–,27200,Cc1noc(NS(=O)(=O)c2ccsc2C(=O)Cc2ccc3c(c2)OCO3)c1C,–
10,32600,CC(=O)c1c(NC(=O)c2sccc2S(=O)(=O)Nc2onc(C)c2Cl)ccc2c1OCO2,bioavailability [5]: 27%; half-life [6]: 2.5 h; inhibition in vivo at 15 mg/kg (Rattus norvegicus [3]): 18%
3,355000,Cc1noc(NS(=O)(=O)c2ccsc2C(=O)Nc2ccc3c(c2C)OCO3)c1Cl,inhibition in vivo at 15 mg/kg (Rattus norvegicus [3]): 14%
18,7000,Cc1noc(NS(=O)(=O)c2ccsc2C(=O)Cc2ccc3c(c2)OCO3)c1Cl,inhibition in vivo at 60 mg/kg (Rattus norvegicus [8]): 41%; bioavailability [5]: 30%; half-life [6]: 1.5 h; Kb [9]: 178 nM
123,2100,Cc1noc(NS(=O)(=O)c2ccsc2C2(Cc3ccc4c(c3)OCO4)OCCO2)c1Cl,–
887,37200,Cc1noc(NS(=O)(=O)c2ccsc2C(=O)NC(=O)c2ccc3c(c2)OCO3)c1Br,–
14,–,Cc1noc(NS(=O)(=O)c2ccsc2C(=O)Cc2ccc3c(c2)OCO3)c1Br,–
1.4,9800,Cc1cc2c(cc1CC(=O)c1sccc1S(=O)(=O)Nc1onc(C)c1Cl)OCO2 [SITAXENTAN],bioavailability [5]: 60%; EC50 (Rattus norvegicus [10]): 1 mg/kg; bioavailability [11]: 90%; half-life [6]: 6.7 h; Kb [9]: 10 nM; EC50 (Rattus norvegicus [12]): 0.5 mg/kg; Ki (Endothelin-1 receptor [13]): 0.43 nM; inhibition in vivo at 15 mg/kg (Rattus norvegicus [3]): 41%
56,15700,Cc1noc(NS(=O)(=O)c2ccsc2C(O)Cc2ccc3c(c2)OCO3)c1Cl (stereo not given),–
22200,> 100000,Cc1noc(NS(=O)(=O)c2ccsc2C(C)(O)Cc2ccc3c(c2)OCO3)c1Cl (stereo not given),–
2000,15400,Cc1noc(NS(=O)(=O)c2ccsc2C(=O)c2ccc3c(c2)OCO3)c1Br,–
1100,4200,Cc1noc(NS(=O)(=O)c2ccsc2/C(Cc2ccc3c(c2)OCO3)=N\O)c1Cl,–
